Reference: ChEMBL document CHEMBL4342502, “Synthesis and Antichlamydial Activity of Molecules Based on Dysregulators of Cylindrical Proteases” (J Med Chem, 2020)
The source made the active and inactive calls. The rule behind the calls is not given here.

Columns and labels:
[1] = tested on: Chlamydia trachomatis; assay: (§1) Activation of recombinant Chlamydia trachomatis Serovar LGV-L2 C-terminal 6xhis-tagged ClpP1 expressed in Escherichia coli assessed as induction of casein degradation at 0.1 to 1 uM using FITC-labelled casein as substrate pretreated with enzyme for 30 mins followed by substrate addition and measured every 3 mins for 3 hrs in absence chaperone by fluorescence based tecan-plate reader assay
How it was run: (§2)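 Recombinant C-terminal His6-tagged ClpP, expressed in a clpAPX-null E. coli strain and purified (mammalian ClpP without mitochondrial signal, codon-optimized). ClpP at 1 or 0.1 μM (E. coli), 1 μM (human, mouse) or 6 μM (chlamydial ClpP1 and ClpP2) preincubated with compound or DMSO, 30 min, 32 °C, in HEPES pH 7.6/KCl/MgCl2/DTT/glycerol buffer. 20 μM FITC-casein then added. Fluorescence (ex 490/em 525 nm) read every 3 min for 3 h. At least three runs on at least two protein preparations.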

[2] = tested on: Candida albicans; assay: Antifungal activity against Candida albicans ATCC 90028 assessed as fungal growth inhibition at 32 ug/ml measured after 16 hrs by broth microdilution method; type: functional, organism-based
[3] = tested on: Escherichia coli; assay: Antibacterial activity against Escherichia coli ATCC 25922 assessed as bacterial growth inhibition at 32 ug/ml measured after 16 hrs by broth microdilution method; type: functional, organism-based
[4] = tested on: HeLa 229; assay: Cytotoxicity against human HeLa 229 cells assessed as reduction in cell viability at 50 ug/ml after 24 hrs by CCK-8 assay; type: cell-based; details: hela 229, 24 h
How it was run: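 HeLa 229 and HaCaT cells in DMEM with 10% FBS and 1% penicillin/streptomycin, 37 °C, 5% CO2, seeded at 5000 cells/well. Next day treated with 50 μg/mL in triplicate, with matching DMSO controls. After 24 h, CCK-8 added for 2 h; corrected absorbance read at 450 nm.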

[5] = tested on: Chlamydia trachomatis; assay: as §1, with “ClpP2” for “ClpP1”, “absence of AAA+” for “absence”; how it was run: as §2
[6] = tested on: Escherichia coli; assay: Antibacterial activity against Escherichia coli K12 assessed as bacterial growth inhibition at 32 ug/ml measured after 16 hrs by broth microdilution method; type: functional, organism-based; details: K-12
How it was run: (§3)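 Broth microdilution in Mueller Hinton broth, triplicate. Direct colony suspension at 1.5 x 10^8 CFU/mL diluted to ~10^5 CFU/mL. Serial dilutions made from DMSO stocks at 1 mg/mL; vancomycin positive control, blank medium negative control. Incubated 16 h at optimum temperature. MIC is the lowest concentration without visible growth at 600 nm; mean of triplicate determinations.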

[7] = Drug metabolism in human liver microsomes assessed as amount of drug modified at 1 ug/ml […] in presence of NADPH by LC-MS/MS analysis; type: ADME, Microsome; details: read-out: Drug metabolism
[8] = Toxicity in Drosophila melanogaster assessed as survival rate at 0.25 to 1 mM; details: 1000 µM
How it was run: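 Drosophila SMART assay using third-instar larvae (72 ± 4 h) from ST and HB crosses. Larvae exposed in hydrated instant mashed-potato medium at 0.25, 0.5 and 1.0 mM final. Vehicle control: water with 1% Tween-80 and 3% ethanol. Survival of treated groups compared statistically with the vehicle control.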

[9] = Stability of compound in mouse pre-heated plasma at 50 uM incubated up to 120 mins by HPLC-ESI/MS analysis; type: ADME, cell-free; details: 2 h
How it was run: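 Compounds from 2.5 mM DMSO stocks incubated at 50 μM final in mouse plasma diluted to 80% with PBS, preheated, 37 °C, shaking. Sampled at 0, 15, 30, 60, 90 and 120 min and quenched with cold acetonitrile. Centrifuged; supernatant analysed by HPLC-ESI-MS. Peak area reported relative to time zero. Enalapril positive control; triplicate.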

[10] = Mutagenicity in Drosophila melanogaster somatic cells assessed as frequency of clone formation in HB crosses at 0.25 to 1 mM by SMART assay; type: ADME; details: 1000 µM
How it was run: (§4)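 Drosophila SMART wing-spot assay, ST and HB crosses. Third-instar larvae (72 ± 4 h) placed on hydrated instant mashed potato medium containing compound at 0.25, 0.5 or 1.0 mM final. Negative control: water with 1% Tween-80 and 3% ethanol. Statistics by Frei and Würgler two-sided U test, P≤0.05.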

[11] = tested on: Chlamydia trachomatis; assay: as §1, with “ClpP1/ClpP2 dimer” for “ClpP1”, “absence of AAA+” for “absence”; how it was run: as §2
[12] = tested on: Staphylococcus aureus; assay: Antibacterial activity against Staphylococcus aureus JE2 assessed as bacterial growth inhibition at 32 ug/ml measured after 16 hrs by broth microdilution method; type: functional, organism-based; how it was run: as §3
[13] = tested on: Acinetobacter baumannii; assay: Antibacterial activity against Acinetobacter baumannii ATCC 19606 assessed as bacterial growth inhibition at 32 ug/ml measured after 16 hrs by broth microdilution method; type: functional, organism-based; details: ATCC 19606 = CIP 70.34 = JCM 6841
[14] = Mutagenicity in Drosophila melanogaster somatic cells assessed as frequency of clone formation in ST crosses at 0.25 to 1 mM by SMART assay; type: ADME; details: 1000 µM; how it was run: as §4
[15] = Stability of compound in human liver microsomes at 1 ug/ml measured up to 60 mins in absence of NADPH by LC-MS/MS analysis; type: ADME, Microsome; details: 1 h
How it was run: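 Human liver microsomes (1.0 mg/mL protein) in 100 mM phosphate pH 7.4 with 10 mM MgCl2 and 2 mM NADPH, preincubated 10 min at 37 °C. Reaction started with compound at 1 μg/mL. Sampled at 0, 5, 15, 20, 30, 45 and 60 min and quenched in methanol with internal standard. Controls: no NADPH (negative), testosterone (positive). Analysed by LC-MS/MS, triplicate.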

[16] = tested on: Staphylococcus aureus; assay: Antibacterial activity against methicillin-resistant Staphylococcus aureus ATCC 43300 assessed as bacterial growth inhibition at 32 ug/ml measured after 16 hrs by broth microdilution method; type: functional, organism-based
[17] = tested on: Pseudomonas aeruginosa; assay: Antibacterial activity against Pseudomonas aeruginosa ATCC 27853 assessed as bacterial growth inhibition at 32 ug/ml measured after 16 hrs by broth microdilution method; type: functional, organism-based
[18] = Stability of the compound in simulated gastric fluid at 50 uM and pH 1.2 at 37 degree C measured up to 120 mins by HPLC-ESI/MS analysis; details: simulated gi fluid, pH 1.2, 2 h
[19] = as §1, with “human” for “Chlamydia trachomatis Serovar LGV-L2”, “6xHis-tagged ClpP” for “6xhis-tagged ClpP1”, “absence of AAA+” for “absence”; how it was run: as §2
[20] = tested on: Chlamydia trachomatis; assay: Anti-chlamydial activity against Chlamydia trachomatis Serovar LGV-L2 infected in Hep2 cells assessed as reduction in chlamydial infectivity by measuring decrease in inclusion forming units at 50 ug/ml treated at 8 hrs post-infection and 24 hrs later re-infecting fresh Hep2 cells monolayer with infected cells and measured at 24 hrs post re-infection by immunofluorescence staining based microscopy analysis; type: functional, organism-based
How it was run: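 HEp-2 cells in DMEM with 10% FBS, infected with C. trachomatis L2 at MOI 1. Compounds added 8 hpi in triplicate; DMSO stocks at 50 mg/mL. At 24 hpi lysates collected in sucrose storage medium, frozen at −80 °C, and used to infect fresh HEp-2 monolayers in 10-fold dilutions. After 24 h, stained with goat anti-MOMP and Alexa488 secondary. Inclusions counted in 15 fields at 20x; IFU = mean count per field corrected for dilution.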

| Structure (SMILES) | Activity [1] | inhibition [2] | inhibition [3] | Activity [4] | Activity [5] | inhibition [6] | metabolised at 10 min, 1 ug/ml [7] | Activity [8] | Stability [9] | Activity [10] | Activity [11] | inhibition [12] | inhibition [13] | Activity [14] | Stability [15] | inhibition [16] | inhibition [17] | Stability [18] | Activity [19] | inhibition [20] |
| --- | --- | --- | --- | --- | --- | --- | --- | --- | --- | --- | --- | --- | --- | --- | --- | --- | --- | --- | --- | --- |
| CC(C)(C(=O)NCCCc1ccccc1)S(=O)(=O)c1ccc(C(F)(F)F)cc1 | Active | inactive | inactive | Toxic | Active | inactive | 90% | Non-Toxic | Stable | Non-Toxic | Active | inactive | inactive | Non-Toxic | Stable | inactive | inactive | Stable | Active | Active |
| CC(C)(C(=O)N1CCN(Cc2ccc(Cl)cc2)CC1)S(=O)(=O)c1ccc(C(F)(F)F)cn1 | inactive | inactive | inactive | Non-Toxic | inactive | inactive | 90% | Non-Toxic | Stable | Non-Toxic | inactive | inactive | inactive | Non-Toxic | Stable | inactive | inactive | Stable | Not Active | Active |
